Experimental data: paper PMC6072465 (MedChemComm, 2017)

Columns and labels:
[1] = system: HCT116 (human colon carcinoma) cancer cells; assay: Oxygen consumption, Seahorse XF-96 Analyzer; type: cell-based; settings: incubation for 24 hours
Outline: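 HCT116 cells grown in DMEM with 10% heat-inactivated FCS and penicillin/streptomycin at 37 °C, 5% CO2. About 15 000 cells/well adhered overnight, then were exposed to test compounds for 24 h. Cells were washed and held 1 h at 37 °C without CO2 in unbuffered DMEM (5 mM glucose, 2 mM glutamine, pH 7.4). Basal OCR was read, then sequential oligomycin, CCCP, and rotenone/antimycin A. Rates normalized to total well protein.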

[2] = system: HCT116 cells; assay: Cytochrome c release from mitochondria to cytosol; type: cell-based, human; settings: concentration 3.5 μM
[3] = system: caspase-3 in HCT116 cells; assay: Caspase-3 activity with fluorogenic substrate DEVD-AMC, HCT116 cells; type: cell-based, human; settings: compared with betulinic acid
[4] = system: caspase-3 in TET21N cells; assay: Caspase-3 activity with fluorogenic substrate DEVD-AMC, TET21N cells; type: cell-based, human; settings: compared with betulinic acid

Row | SMILES | effect on mitochondrial respiration (oxygen consumption) [1] | release of cytochrome c from the mitochondria to the cytosol [2] | activation of caspase-3 [3] | activation of caspase-3 [4]
1 | C=C(C)[C@@H]1CC[C@]2(C(=O)O)CC[C@]3(C)[C@H](CC[C@@H]4[C@@]5(C)CC[C@H](O)C(C)(C)[C@@H]5CC[C@]43C)[C@@H]12 [BA, betulinic acid, reference compound] | ineffective | failed to trigger the release of cytochrome c |  | 
2 | C=C(C)[C@@H]1CC[C@]2(C(=O)OCCOCCOCC[P+](c3ccccc3)(c3ccccc3)c3ccccc3)CC[C@]3(C)[C@H](CC[C@@H]4[C@@]5(C)CC[C@H](OC(C)=O)C(C)(C)[C@@H]5CC[C@]43C)[C@@H]12.[Br-] [compound 7, 8′-(Triphenylphosphonio-3′,6′-dioxaoctan-1′-yl)-3β-acetoxylup-20(29)-en-28-oate bromide] | suppressed respiration in a concentration-dependent manner |  |  | 
3 | C=C(C)[C@@H]1CC[C@]2(C(=O)OCCOCCOCC[P+](c3ccccc3)(c3ccccc3)c3ccccc3)CC[C@]3(C)[C@H](CC[C@@H]4[C@@]5(C)CC[C@H](O)C(C)(C)[C@@H]5CC[C@]43C)[C@@H]12.[Br-] [compound 9, 9′-(Triphenylphosphonio-3′,6′-dioxaoctan-1′-yl)-3β-hydroxylup-20(29)-en-28-oate bromide] | suppressed respiration in a concentration-dependent manner |  | considerably surpassed betulinic acid in the caspase-3 activation | considerably surpassed betulinic acid in the caspase-3 activation
